# In ChEMBL document CHEMBL1144721, “Bioactive triterpene saponins from the roots of Phytolacca americana” (J Nat Prod, 2008):
# Assays:
# WI-38 VA13 = assay: Cytotoxicity against human VA13 cells; assay type: functional, cell-based
# Summary of the method: (§1)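 IC50 values are the mean of duplicate determinations.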
# [1] = target: T1, ATP-dependent translocase ABCB1 (Homo sapiens, UniProt P08183); assay: Inhibition of P-glycoprotein-mediated multidrug resistance in human 2780AD cells assessed as calcein accumulation at 2.5 ug/mL relative to control; assay type: cell-based; parameters: scale not given: the % may be the effect or the level left; settings: a2780 adr
# T1 sequence (P08183 whole entry): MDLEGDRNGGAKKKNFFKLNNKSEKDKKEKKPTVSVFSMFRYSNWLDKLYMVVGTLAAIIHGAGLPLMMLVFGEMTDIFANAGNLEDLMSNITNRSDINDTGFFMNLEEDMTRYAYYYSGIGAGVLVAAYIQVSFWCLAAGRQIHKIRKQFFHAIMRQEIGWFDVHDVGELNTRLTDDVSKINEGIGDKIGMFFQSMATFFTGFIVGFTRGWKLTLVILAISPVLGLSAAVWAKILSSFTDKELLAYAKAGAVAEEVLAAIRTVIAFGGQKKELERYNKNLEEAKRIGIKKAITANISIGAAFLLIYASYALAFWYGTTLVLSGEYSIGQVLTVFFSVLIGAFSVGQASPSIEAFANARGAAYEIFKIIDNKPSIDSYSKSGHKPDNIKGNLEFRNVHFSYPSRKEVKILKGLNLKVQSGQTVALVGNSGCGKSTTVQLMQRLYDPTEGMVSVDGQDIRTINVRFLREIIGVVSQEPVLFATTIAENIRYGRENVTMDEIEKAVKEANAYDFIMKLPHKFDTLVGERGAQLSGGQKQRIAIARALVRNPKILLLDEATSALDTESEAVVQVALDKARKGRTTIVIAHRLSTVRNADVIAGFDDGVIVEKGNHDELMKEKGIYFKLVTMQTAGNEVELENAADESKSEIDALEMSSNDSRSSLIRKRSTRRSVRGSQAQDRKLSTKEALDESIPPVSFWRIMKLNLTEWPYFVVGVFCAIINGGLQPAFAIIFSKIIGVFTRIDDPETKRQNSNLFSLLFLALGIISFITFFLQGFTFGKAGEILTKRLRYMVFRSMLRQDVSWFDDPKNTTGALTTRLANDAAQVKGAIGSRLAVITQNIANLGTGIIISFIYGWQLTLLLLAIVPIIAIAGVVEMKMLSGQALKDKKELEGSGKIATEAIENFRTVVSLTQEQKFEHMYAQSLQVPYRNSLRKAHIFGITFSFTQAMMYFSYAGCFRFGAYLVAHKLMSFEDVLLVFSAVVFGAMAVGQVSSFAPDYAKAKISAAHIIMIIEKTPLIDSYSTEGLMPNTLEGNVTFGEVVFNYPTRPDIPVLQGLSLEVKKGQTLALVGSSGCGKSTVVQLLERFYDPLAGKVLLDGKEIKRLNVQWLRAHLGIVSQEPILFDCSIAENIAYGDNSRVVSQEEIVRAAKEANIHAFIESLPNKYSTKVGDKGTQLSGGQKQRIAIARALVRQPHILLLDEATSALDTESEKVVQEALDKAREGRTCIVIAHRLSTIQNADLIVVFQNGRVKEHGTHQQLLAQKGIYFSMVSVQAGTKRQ
# Summary of the method: (§2)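 Multidrug-resistant human ovarian cancer 2780AD cells exposed to compound at 0.25, 2.5 or 25 μg/mL. Intracellular calcein accumulation measured and expressed as the amount relative to an untreated control (% of control).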
# WI-38 = assay: Cytotoxicity against human WI38 cells; assay type: functional, cell-based; summary of the method: as §1
# [2] = target: T1, ATP-dependent translocase ABCB1; assay: Inhibition of P-glycoprotein-mediated multidrug resistance in human 2780AD cells assessed as calcein accumulation at 25 ug/mL relative to control; assay type: cell-based; parameters: scale not given: the % may be the effect or the level left; settings: a2780 adr; summary of the method: as §2
# A549 [3] = assay: Cell viability of human A549 cells after 24 hrs by MTT assay; assay type: functional
# Summary of the method: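 A549 cells incubated with serial dilutions of compound for 24 h. Viability (%) measured by MTT assay and used to derive IC50. Triplicate cultures.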
# HepG2 = assay: Cytotoxicity against human HepG2 cells; assay type: functional, cell-based; summary of the method: as §1
# [4] = target: T1, ATP-dependent translocase ABCB1; assay: Inhibition of P-glycoprotein-mediated multidrug resistance in human 2780AD cells assessed as calcein accumulation at 0.25 ug/mL relative to control; assay type: cell-based; parameters: scale not given: the % may be the effect or the level left; settings: a2780 adr; summary of the method: as §2
# A549 [5] = assay: Antiinflammatory activity against human A549 cells assessed as inhibition of IL-1-alpha-induced ICAM1 expression after 6 hrs
SMILES,IC50 (WI-38 VA13) [µM],Activity [1] [%],IC50 (WI-38) [µM],Activity [2] [%],Activity (A549 [3]) [µM],IC50 (HepG2) [µM],Activity [4] [%],Activity (A549 [5]) [µM]
COC(=O)[C@@]1(C)CC[C@]2(C(=O)O[C@@H]3O[C@H](CO)[C@@H](O)[C@H](O)[C@H]3O)CC[C@]3(C)C(=CC[C@@H]4[C@@]5(C)C[C@H](O)[C@H](O[C@@H]6OC[C@@H](O)[C@H](O)[C@H]6O)[C@@](C)(CO)[C@@H]5CC[C@]43C)[C@@H]2C1,95.2,132,> 121,143,>121,> 121,141,>121
COC(=O)[C@@]1(C)CC[C@]2(C(=O)O[C@@H]3O[C@H](CO)[C@@H](O)[C@H](O)[C@H]3O)CC[C@]3(C)C(=C[C@@H](O)[C@@H]4[C@@]5(C)C[C@H](O)[C@H](O[C@@H]6OC[C@@H](O[C@@H]7O[C@H](CO)[C@@H](O)[C@H](O)[C@H]7O)[C@H](O)[C@H]6O)[C@@](C)(CO)[C@@H]5CC[C@]43C)[C@@H]2C1,94,119,> 100,124,>100,> 100,121,>100
COC(=O)[C@@]1(C)CC[C@]2(C(=O)O[C@@H]3O[C@H](CO)[C@@H](O)[C@H](O)[C@H]3O)CC[C@]3(C)C(=C[C@@H](OC)[C@@H]4[C@@]5(C)C[C@H](O)[C@H](O[C@@H]6OC[C@@H](O[C@@H]7O[C@H](CO)[C@@H](O)[C@H](O)[C@H]7O)[C@H](O)[C@H]6O)[C@@](C)(CO)[C@@H]5CC[C@]43C)[C@@H]2C1,> 98.2,100,> 98.2,108,>98.2,> 98.2,105,>98.2
COC(=O)[C@@]1(C)CC[C@]2(C(=O)O[C@@H]3O[C@H](CO)[C@@H](O)[C@H](O)[C@H]3O)CC[C@]3(C)C(=CC[C@@H]4[C@@]5(C)CC[C@H](O[C@@H]6OC[C@@H](O)[C@H](O[C@@H]7OC[C@@H](O)[C@H](O)[C@H]7O[C@@H]7O[C@H](CO)[C@@H](O)[C@H](O)[C@H]7O[C@@H]7O[C@@H](C)[C@H](O)[C@@H](O)[C@H]7O)[C@H]6O)[C@@](C)(CO)[C@@H]5CC[C@]43C)[C@@H]2C1,> 89,68,> 89,94,>89,> 89,93,>89
COC(=O)[C@@]1(C)CC[C@]2(C(=O)O[C@@H]3O[C@H](CO)[C@@H](O)[C@H](O)[C@H]3O)CC[C@]3(C)C(=CC[C@@H]4[C@@]5(C)C[C@H](O)[C@H](O[C@@H]6OC[C@@H](OC7O[C@H](CO)[C@@H](O)[C@H](O)[C@H]7O)[C@H](O)[C@H]6O)[C@@](C)(CO)[C@@H]5CC[C@]43C)[C@@H]2C1 (stereo partly specified),> 101,129,> 101,123,>1012,> 101,124,>320
COC(=O)[C@@]1(C)CC[C@]2(C(=O)O[C@@H]3O[C@H](CO)[C@@H](O)[C@H](O)[C@H]3O)CC[C@]3(C)C(=CC[C@@H]4[C@@]5(C)CC(=O)[C@H](O[C@@H]6OC[C@@H](O[C@@H]7O[C@H](CO)[C@@H](O)[C@H](O)[C@H]7O)[C@H](O)[C@H]6O)[C@@](C)(CO)[C@@H]5CC[C@]43C)[C@@H]2C1,> 101,115,> 101,120,>101,> 101,98,>101
COC(=O)[C@@]1(C)CC[C@]2(C(=O)O[C@@H]3O[C@H](CO)[C@@H](O)[C@H](O)[C@H]3O)CC[C@]3(C)C(=CC[C@@H]4[C@@]5(C)CC[C@H](O[C@@H]6OC[C@@H](OC7O[C@H](CO)[C@@H](O)[C@H](O)[C@H]7O)[C@H](O)[C@H]6O)[C@@](C)(CO)[C@@H]5CC[C@]43C)[C@@H]2C1 (stereo partly specified),> 103,101,> 103,126,>103,> 103,124,>103
COC(=O)[C@@]1(C)CC[C@]2(C(=O)O)CC[C@]3(C)C(=CC[C@@H]4[C@@]5(C)C[C@H](O)[C@H](O[C@@H]6OC[C@@H](OC7O[C@H](CO)[C@@H](O)[C@H](O)[C@H]7O)[C@H](O)[C@H]6O)[C@@](C)(CO)[C@@H]5CC[C@]43C)[C@@H]2C1 (stereo partly specified),117,104,7.1,119,661,102,111,>383
COC(=O)[C@@]1(C)CC[C@]2(C(=O)O[C@@H]3O[C@H](CO)[C@@H](O)[C@H](O)[C@H]3O)CC[C@]3(C)C(=CC(=O)[C@@H]4[C@@]5(C)C[C@H](O)[C@H](O[C@@H]6OC[C@@H](OC7O[C@H](CO)[C@@H](O)[C@H](O)[C@H]7O)[C@H](O)[C@H]6O)[C@@](C)(CO)[C@@H]5CC[C@]43C)[C@@H]2C1 (stereo partly specified),> 98.8,135,> 98.8,155,>98.8,97.4,119,>98.8
COC(=O)[C@@]1(C)CC[C@]2(C(=O)O)CC[C@]3(C)C(=C[C@@H](OC)[C@@H]4[C@@]5(C)C[C@H](O)[C@H](O[C@@H]6OC[C@@H](O[C@@H]7O[C@H](CO)[C@@H](O)[C@H](O)[C@H]7O)[C@H](O)[C@H]6O)[C@@](C)(CO)[C@@H]5CC[C@]43C)[C@@H]2C1,> 118,123,> 118,135,>118,> 118,118,>118
COC(=O)[C@@]1(C)CC[C@]2(C(=O)O[C@@H]3O[C@H](CO)[C@@H](O)[C@H](O)[C@H]3O)CC[C@]3(C)C(=CC[C@@H]4[C@@]5(C)CC[C@H](O[C@@H]6OC[C@@H](O[C@@H]7O[C@H](CO)[C@@H](O)[C@H](O)[C@H]7O)[C@H](O)[C@H]6O[C@@H]6O[C@H](CO)[C@@H](O)[C@H](O)[C@H]6O)[C@@](C)(CO)[C@@H]5CC[C@]43C)[C@@H]2C1,> 88.2,106,> 88.2,123,>88.2,> 88.2,126,>88.2
COC(=O)[C@@]1(C)CC[C@]2(C(=O)O)CC[C@]3(C)C(=CC[C@@H]4[C@@]5(C)C[C@H](O)[C@H](O[C@@H]6OC[C@@H](O)[C@H](O)[C@H]6O)[C@@](C)(CO)[C@@H]5CC[C@]43C)[C@@H]2C1 [PHYTOLACCOSIDE B],68.9,117,36.2,123,265,74.7,128,253
